These results are taken from ChEMBL document CHEMBL4706580, “4-Amino-1,2,4-triazole-3-thione-derived Schiff bases as metallo-β-lactamase inhibitors” (Eur J Med Chem, 2020).

Calls of active or inactive are those of the source. The rule behind the calls is not given here. Some results are limits rather than exact numbers.

In test [1] the test system is Escherichia coli. The test can be described thus: Synergistic antibacterial activity against NDM-1 producing Escherichia coli assessed ass MIC of ceftazidime/avibactam at 32 ug/ml by broth microdilution method. It is filed as functional. Particulars: dose 32 µg/ml. In a few lines: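 MIC of ceftazidime-avibactam (avibactam fixed at 4 µg/mL) by CLSI broth microdilution in Mueller-Hinton broth. Used the NDM-1-producing multidrug-resistant E. coli clinical isolate SI-001M at 5 × 10⁴ CFU/well, with and without inhibitor at a fixed 32 µg/ml. No colistin added. Triplicate determinations.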

A short description of test [2]: Inhibition of beta-lactamase L1 (unknown origin) expressed in Escherichia coli BL21(DE3) using nitrocefin as substrate by measuring substrate hydrolysis preincubated for 30 mins by spectrophotometric analysis. In a few lines:
(§1)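 Enzyme 0.2–0.8 nM in 25 mM HEPES pH 7.5 with 50 μM ZnCl2 final, pre-incubated 30 min at 21 °C with inhibitor (100 μM screen). Nitrocefin 100 μM final, read at 482 nm, 30 °C. Residual activity vs three uninhibited samples; Ki (1–100 μM inhibitor) from Hanes linearization, competitive model. Triplicate.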

Test [3] in a line: Inhibition of beta-lactamase NDM1 (unknown origin) expressed in Escherichia coli BL21(DE3) using cefotaxime/nitrocefin as substrate by measuring substrate hydrolysis by spectrophotometric analysis. In a few lines: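 His-tagged enzyme from E. coli BL21(DE3) pET-15b, affinity-purified, 1-70 nM final. Reporter substrate 120 μM cefotaxime (260 nm) or 100 μM nitrocefin (482 nm), 30 °C, 50 mM HEPES pH 7.5. Inhibitor 0.5–1,000 μM final; competitive Ki from v0/vi vs [I] slope or Dixon plot. Triplicate.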

Test [4] is described as follows: Inhibition of beta-lactamase VIM4 (unknown origin) expressed in Escherichia coli BL21(DE3) using imipenem as substrate by measuring substrate hydrolysis by spectrophotometric analysis. In a few lines: (§2)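 Purified enzyme (overproduced in E. coli BL21(DE3), pET-9a; ion-exchange and gel filtration), 1-70 nM final. Reporter substrate 150 μM imipenem, read at 300 nm, 30 °C, 50 mM HEPES pH 7.5. Single-point screen at 100 or 200 μM; Ki from v0/vi vs [I] (0.5–1,000 μM final) assuming competitive inhibition, or Dixon plot. Triplicate.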

Test [5] in a line: Inhibition of beta-lactamase VIM-2 (unknown origin) expressed in Escherichia coli LZ2310 assessed as potentiation of cefoxitin antibacterial activity by measuring cefoxitin induced diameter of inhibition zone at 80 uM incubated for 18 hrs by disk diffusion method (reference value: 14 mm). In a few lines: (§3)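 Efflux-deficient E. coli LZ2310 (NorE, MdfA, AcrA knocked out) carrying pLB-II with the cloned MBL gene. Mueller-Hinton, CLSI disk diffusion; antibiotic disks (30 µg cefoxitin for VIM-2, 10 µg ampicillin for VIM-4, 30 µg ceftazidime for NDM-1/IMP-1) loaded with inhibitor in DMSO (≤15 µL). Zone diameter after 18 h, 35 ± 1 °C; DMSO and 220 µg EDTA controls. Triplicate.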

Test [6] is described as follows: Inhibition of beta-lactamase VIM2 (unknown origin) expressed in Escherichia coli BL21(DE3) using imipenem as substrate by measuring substrate hydrolysis by spectrophotometric analysis. A digest of the protocol: as §2
Test [7] deals with Escherichia coli. The experiment in a line: Synergistic antibacterial activity against NDM-1 producing Escherichia coli assessed as MIC of imipenem at 32 ug/ml by broth microdilution method. The format is functional. Particulars: dose 32 µg/ml.
Test [8] concerns Escherichia coli. The test can be described thus: Synergistic antibacterial activity against NDM-1 producing Escherichia coli assessed as MIC of ceftazidime at 32 ug/ml by broth microdilution method. The format is functional. The settings on record: dose 32 µg/ml.
A short description of test [9]: Inhibition of beta-lactamase NDM-1 (unknown origin) expressed in Escherichia coli LZ2310 assessed as potentiation of ceftazidime antibacterial activity by measuring ceftazidime induced diameter of inhibition zone at 80 uM incubated for 18 hrs by disk diffusion method (reference value: 15 mm). A digest of the protocol:
as §3

Test [10] is described as follows: Inhibition of beta-lactamase IMP-1 (unknown origin) expressed in Escherichia coli BL21(DE3) using imipenem as substrate by measuring substrate hydrolysis by spectrophotometric analysis. In a few lines:
as §2

For test [11], the system named is Escherichia coli. The experiment in a line: Synergistic antibacterial activity against NDM-1 producing Escherichia coli assessed as MIC of meropenem at 32 ug/ml by broth microdilution method. It is filed as functional. Particulars: dose 32 µg/ml.
Test [12] has as its system Escherichia coli. The experiment in a line: Antibacterial activity against NDM-1 producing Escherichia coli in presence of colistin by broth microdilution method. It is filed as functional.
Test [13] in a line: Inhibition of beta-lactamase L1 (unknown origin) expressed in Escherichia coli BL21(DE3) using nitrocefin as substrate by measuring substrate hydrolysis at 100 uM preincubated for 30 mins by spectrophotometric analysis. A digest of the protocol: as §1
The nature of test [14]: Inhibition of beta-lactamase VIM4 (unknown origin) expressed in Escherichia coli BL21(DE3) using imipenem as substrate by measuring substrate hydrolysis at 100 uM by spectrophotometric analysis. A digest of the protocol:
as §2

Test [15] in a line: Inhibition of beta-lactamase VIM4 (unknown origin) expressed in Escherichia coli BL21(DE3) using imipenem as substrate by measuring substrate hydrolysis at 200 uM by spectrophotometric analysis. In a few lines:
as §2

Test [16] is described as follows: Inhibition of beta-lactamase VIM2 (unknown origin) expressed in Escherichia coli BL21(DE3) using imipenem as substrate by measuring substrate hydrolysis at 200 uM by spectrophotometric analysis. A digest of the protocol:
as §2

Test [17] is described as follows: Inhibition of beta-lactamase L1 (unknown origin) expressed in Escherichia coli BL21(DE3) using nitrocefin as substrate by measuring substrate hydrolysis at 200 uM preincubated for 30 mins by spectrophotometric analysis.
Test [18] can be described thus: Inhibition of beta-lactamase VIM2 (unknown origin) expressed in Escherichia coli BL21(DE3) using imipenem as substrate by measuring substrate hydrolysis at 100 uM by spectrophotometric analysis. In a few lines: as §2
Test [19] concerns the target Hydroxyacylglutathione hydrolase (Homo sapiens). The experiment in a line: Inhibition of human Glyoxalase II expressed in Escherichia coli BL21 (DE3).
Test [20] in a line: Inhibition of beta-lactamase NDM1 (unknown origin) expressed in Escherichia coli BL21(DE3) using cefotaxime/nitrocefin as substrate by measuring substrate hydrolysis at 200 uM by spectrophotometric analysis.
A short description of test [21]: Inhibition of beta-lactamase IMP-1 (unknown origin) expressed in Escherichia coli BL21(DE3) using imipenem as substrate by measuring substrate hydrolysis at 200 uM by spectrophotometric analysis. A digest of the protocol: as §2
A short description of test [22]: Inhibition of beta-lactamase IMP-1 (unknown origin) expressed in Escherichia coli LZ2310 assessed as potentiation of ceftazidime antibacterial activity by measuring ceftazidime induced diameter of inhibition zone at 80 uM incubated for 18 hrs by disk diffusion method (reference value: 9 mm). In a few lines: as §3
The nature of test [23]: Inhibition of beta-lactamase NDM1 (unknown origin) expressed in Escherichia coli BL21(DE3) using cefotaxime/nitrocefin as substrate by measuring substrate hydrolysis at 100 uM by spectrophotometric analysis.
The nature of test [24]: Inhibition of beta-lactamase IMP-1 (unknown origin) expressed in Escherichia coli BL21(DE3) using imipenem as substrate by measuring substrate hydrolysis at 100 uM by spectrophotometric analysis. A digest of the protocol: as §2
Test [25] can be described thus: Inhibition of beta-lactamase VIM-2 (unknown origin) expressed in Escherichia coli XL-1 assessed as potentiation of cefoxitin antibacterial activity by measuring cefoxitin induced diameter of inhibition zone at 320 uM incubated for 18 hrs by disk diffusion method (reference value: 8 mm). In a few lines: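 Wild-type efflux E. coli XL-1 Blue transformed with pLB-II-VIM-2. Mueller-Hinton disk diffusion per CLSI, 30 µg cefoxitin disks loaded with inhibitor dissolved in DMSO (≤15 µL). Growth-inhibition zone measured after 18 h at 35 ± 1 °C; DMSO negative and 220 µg EDTA positive controls. Triplicate.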

Test [26] is described as follows: Inhibition of beta-lactamase VIM-2 (unknown origin) expressed in Escherichia coli LZ2310 assessed as potentiation of cefoxitin antibacterial activity by measuring cefoxitin induced diameter of inhibition zone at 320 uM incubated for 18 hrs by disk diffusion method (reference value: 14 mm). A digest of the protocol:
as §3

Test [27] in a line: Inhibition of beta-lactamase IMP-1 (unknown origin) expressed in Escherichia coli LZ2310 assessed as potentiation of ceftazidime antibacterial activity by measuring ceftazidime induced diameter of inhibition zone at 320 uM incubated for 18 hrs by disk diffusion method (reference value: 9 mm). A digest of the protocol: as §3
Test [28] is described as follows: Binding affinity to beta-lactamase VIM-2 expressed in Escherichia coli BL21(DE3) assessed as change in enthalpy at 25 degC by isothermal titration calorimetry. In a few lines:
(§4)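 VIM-2 (19 μM) in 10 mM HEPES-NaOH, 0.15 M NaCl, 50 μM ZnSO4, pH 7.5, DMSO matched to ligand (1-2% final). One 0.5 μl then 19 × 2 μl injections of compound (200-400 μM), 150 s apart, 25 °C. Buffer dilution heats subtracted; nonlinear least-squares fit for n, Ka, ΔH; compound concentration adjusted in fitting so n ≈ 1.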

The nature of test [29]: Binding affinity to beta-lactamase VIM-2 expressed in Escherichia coli BL21(DE3) assessed as change in entropy at 25 degC by isothermal titration calorimetry. A digest of the protocol: as §4
Test [30] in a line: Binding affinity to beta-lactamase VIM-2 expressed in Escherichia coli BL21(DE3) assessed as Gibbs free energy at 25 degC by isothermal titration calorimetry. In a few lines: as §4
Test [31] can be described thus: Binding affinity to beta-lactamase VIM-2 expressed in Escherichia coli BL21(DE3) assessed as dissociation constant at 25 degC by isothermal titration calorimetry. In a few lines: as §4
Test [32] in a line: Inhibition of beta-lactamase CphA (unknown origin) expressed in Escherichia coli BL21(DE3) using imipenem as substrate by measuring substrate hydrolysis by spectrophotometric analysis. A digest of the protocol: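 Enzyme 0.2–0.8 nM in 15 mM cacodylate pH 6.5, no added zinc, pre-incubated 30 min at 21 °C with inhibitor (100 μM screen). Imipenem substrate added from 10 mM stock; hydrolysis at 300 nm, 30 °C. Residual activity vs three uninhibited samples; Ki (1–100 μM inhibitor) by Hanes linearization, competitive model. Triplicate.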

Test [33] can be described thus: Binding affinity to beta-lactamase VIM-2 expressed in Escherichia coli BL21(DE3) assessed as association constant at 25 degC by isothermal titration calorimetry. In a few lines: as §4

In the case of `O=C(O)c1ccccc1/C=N/n1c(-c2ccc(-c3ccccc3)cc2)n[nH]c1=S`, the MIC in the test with Escherichia coli [1] is more than 256 µg/mL; in the test on Escherichia coli [7], 8 µg/mL; in the test on Escherichia coli [8] it was more than 256 µg/mL; in the test on Escherichia coli [11], 32 µg/mL; in the test on Escherichia coli [12], more than 256 µg/mL. Further, the inhibitory constant (Ki) in test [2] is 0.9 µM; in test [3] it was 1.3 µM; in test [4], 4 µM; in test [6], 2.5 µM; in [10], 32.4 µM. For the same compound, the inhibition zone (IZ) in test [5] and in test [9] was 15 mm each time.
With `S=c1[nH]nc(-c2cccc(-c3ccccc3)c2)n1/N=C/c1ccc(OCc2ccccc2)cc1`, the MIC in the test with Escherichia coli [1] is more than 256 µg/mL; in the test with Escherichia coli [7], 8 µg/mL; with Escherichia coli [8], more than 256 µg/mL; with Escherichia coli [11], 64 µg/mL; in the test with Escherichia coli [12] it was more than 256 µg/mL. Further, the values for the Ki in test [3] and in test [10] were 1.8 µM and 9 µM, respectively. The inhibition entry in [13], in test [14], in [15], in test [16], in test [17] and in test [18] was “inactive” in each case. Also, half-maximal inhibition in [19] (IC50) required 23.4 µM. Besides, the inhibition zone (IZ) in [9] is 15 mm.
For the compound `S=c1[nH]nc(Cc2ccc3ccccc3c2)n1/N=C/c1ccc(OCc2ccccc2)cc1`, the inhibition entry in test [20], in test [21], in test [13], in [14], in test [15] and in test [16] was “inactive” throughout. Besides, the inhibition entry in test [17], in test [18], in test [23] and in [24] was “inactive” in each case. In [22], the inhibition zone (IZ) turned out to be 9 mm.
For `S=c1[nH]nc(-c2cc3ccccc3[nH]2)n1/N=C/c1ccc(OCc2ccccc2)cc1`, the inhibition entry in [20], in [13], in [14], in test [15], in test [16] and in [17] was “inactive” throughout. The inhibition entry in [18] and in [23] was “inactive” throughout. This compound also yielded an inhibition in [21] of 60%. Besides, the inhibition zone (IZ) in test [22] is 9 mm.
`S=c1[nH]nc(-c2ccc(-c3ccccc3)cc2)n1/N=C/c1ccc(OCc2ccccc2)cc1`: the inhibition entry in [13], in test [14], in test [15], in test [16], in [17] and in test [18] was “inactive” each time. Moreover, the results for the inhibition zone (IZ) in test [25], in test [26] and in [27] were 10 mm, 16 mm and 11 mm, respectively. The inhibition in [23] was found to be 64%. The compound further returned an inhibition constant (Ki) in test [10] of 11.4 µM.
For `O=C(O)c1ccccc1/C=N/n1c(-c2cccc(-c3ccccc3)c2)n[nH]c1=S`, the deltaH in test [28] was -7.2 kcal/mol. Moreover, the Ki in [2] stood at 0.6 µM; in test [3], 4.2 µM; in test [4] it was 0.04 µM; in [32] it was 4 µM; in [6], 0.2 µM; in test [10], 17.7 µM. Moreover, the -TdeltaS in [29] worked out at 2.6 kcal/mol. In addition, in test [30], the deltaG was -9.8 kcal/mol. Besides, the dissociation constant (Kd) in test [31] was 0.068 µM. For the same compound, the inhibition zone (IZ) was determined as 9 mm in [25], 15 mm in test [26] and 9 mm in test [27]. Besides, in [33], the Ka is 1.5 10^7/M.
